High-throughput results from PubChem.
PLC-gamma1 inh: PLC-gamma1 (human) inhibition, primary screen; purified PLC-gamma1, fluorogenic substrate, fluorescence; 370,000 compounds, 0.84% hits; inhibition, % at 12.2 µM; in the data active = inhibition above about 9.5%
DDE Tn6 FP inh: DD(E)-Tn6 binding inhibition, primary FP screen; Fibrin DD(E) TRITC-Tn6 fluorescence polarization displacement; inhibition, % at 8.3 µM; 370,000 compounds, 0.21% hits;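 active = inhibition above a per-campaign cutoff: mean of compounds within control limits plus 3 SD, cut at about 15% in these data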
PLC-beta3 inh: blocks human PLC-beta3 enzyme activity; Q01970; Purified PLC-beta3, fluorogenic substrate, fluorescence; inhibition, % at 12.2 µM; 370,000 compounds, 0.18% hits
CendR NRP1 mod: alters CendR peptide binding to human NRP-1; FAM-RPARPAR peptide binding to NRP-1, fluorescence polarization; inhibition, % at 25 µM; 360,000 compounds, 0.85% hits; AID 602438;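 active = inhibition or corrected inhibition above about 18%, plus a signal ratio from 0.5 to 1.5, limit read from the data, passing the limit was not always enough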
Target sequence (O14786 whole entry, looked up): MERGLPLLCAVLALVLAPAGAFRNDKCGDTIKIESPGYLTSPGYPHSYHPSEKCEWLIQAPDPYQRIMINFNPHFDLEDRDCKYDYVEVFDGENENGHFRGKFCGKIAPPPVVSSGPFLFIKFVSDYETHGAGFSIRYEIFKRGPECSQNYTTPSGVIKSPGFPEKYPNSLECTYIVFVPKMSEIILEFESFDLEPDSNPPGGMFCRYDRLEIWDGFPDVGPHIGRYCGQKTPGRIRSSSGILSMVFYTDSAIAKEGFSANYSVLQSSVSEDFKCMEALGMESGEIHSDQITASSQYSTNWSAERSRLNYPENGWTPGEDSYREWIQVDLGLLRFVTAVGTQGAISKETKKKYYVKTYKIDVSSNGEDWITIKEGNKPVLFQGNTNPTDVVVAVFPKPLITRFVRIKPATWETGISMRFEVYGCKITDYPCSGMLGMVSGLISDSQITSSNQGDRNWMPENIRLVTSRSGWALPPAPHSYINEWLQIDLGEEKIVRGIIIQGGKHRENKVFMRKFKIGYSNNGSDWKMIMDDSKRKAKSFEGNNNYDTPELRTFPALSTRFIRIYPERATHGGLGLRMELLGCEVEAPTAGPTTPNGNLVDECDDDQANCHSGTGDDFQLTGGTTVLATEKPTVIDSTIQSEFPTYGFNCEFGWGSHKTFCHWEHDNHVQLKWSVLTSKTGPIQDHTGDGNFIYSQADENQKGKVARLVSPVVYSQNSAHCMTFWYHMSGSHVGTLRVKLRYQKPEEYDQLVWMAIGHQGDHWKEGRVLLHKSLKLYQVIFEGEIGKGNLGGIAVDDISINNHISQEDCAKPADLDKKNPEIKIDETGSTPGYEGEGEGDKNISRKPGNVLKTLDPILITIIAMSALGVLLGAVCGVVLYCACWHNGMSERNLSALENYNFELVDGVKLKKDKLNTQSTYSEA
proKLK7 act: activators of human kallikrein-7 zymogen; P49862; AID 652039; 370,000 compounds, 0.9% hits; activation, % at 7 µM; purified proKLK7, EDANS-DABCYL substrate fluorescence; 100% is mature enzyme control, 0% vehicle;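 active = activation above the mean of all tested compounds plus 3 SD, computed per campaign excluding outliers beyond control limits, cut at about 13% in these data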
DDE Tn7 FP inh: DD(E)-Tn7 binding inhibition, primary FP screen | inhibition, % at 8.3 µM | FP displacement of FITC-Tn7 peptide from fibrin DD(E); 0% = median of compound wells per plate | 370,000 compounds, 0.13% hits | P02675;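 active = inhibition above the mean of compounds falling within the control limits plus 3 SD of them, cut at about 14% in these data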
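Measure: % inhibition scaled between sample-field median and high-control FP; Test system: human fibrin DD(E); Quantity: 2 µM final DD(E) protein; Doses: one dose, 8.3 µM nominal; Schedule: compound with protein 10 min, then 3 h after probe, room temperature; Detection: fluorescence polarization; Medium: Tris buffer with calcium and detergent, pH 7.8.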
PLCg1 ctr: inhibits human PLC-gamma1 in PLC-beta3 counter-screen; shares compounds with PLC-gamma1 inh; purified PLC-gamma1, fluorogenic substrate, fluorescence; inhibition, % at 12.3 µM; 3,300 compounds, 3.1% hits; in the data active = inhibition above about 9.5%
PLCbeta3 conf: confirmation of human PLC-beta3 inhibitors; shares compounds with PLC-gamma1 inh; purified PLC-beta3, fluorogenic substrate fluorescence; inhibition, % at 12.3 µM; 3,300 compounds, 1% hits; AID 743261
Each line names hits and unclear results; the compound was inactive in the other large screens (follow-up assays come after a bar, where shown). Shown are actives, neighbours in structure and some others; about 3% of the full set was active somewhere. Cut-off read from the data, not from the text of the source, unless noted: active = inhibition above about 11%; inactive = the rest.

Cc1onc(-c2ccccc2Cl)c1C(=O)N1CCCCCC1	none
CN(C(=O)COc1cccc(C#N)c1)C1CCS(=O)(=O)C1 (configuration not stated)	PLC-gamma1 inh 11 | PLCg1 ctr inactive | PLCbeta3 conf inactive
O=C(NCCc1ccccc1F)c1ccc2c(c1)ncn2C1CCCCC1	none (no result: CendR NRP1 mod)
COc1ccccc1NC(=O)COc1ccc(Br)cc1CNCCCN1CCOCC1	none
COc1ccc(C(C(=O)N(C)C2CCCC2)N(Cc2ccc(F)cc2)C(=O)c2cc(C)on2)cc1OC (configuration not stated)	none (no result: CendR NRP1 mod)
CN[C@H]1C[C@H]2c3cc(-c4ccc5c(c4)OCO5)ccc3CCN2C[C@H]1[C@H](C)O	none (no result: CendR NRP1 mod)
Cc1ccc(C(C)C)c(OCC(O)CN2CC(C)OC(C)C2)c1 (configuration not stated)	PLC-gamma1 inh 15 | PLCg1 ctr inactive | PLCbeta3 conf inactive
Cc1[nH]n(-c2ccccc2)c(=O)c1C(=O)c1ccccc1	none
Cc1ccc(CS(=O)Cc2ccc(C(=O)NCc3ccccc3Cl)o2)cc1 (configuration not stated)	none
Cc1nn(-c2ccccc2)c(Cl)c1C(=O)NCc1ccccc1F	none
C[C@H](CO)N1C[C@H](C)[C@@H](CN(C)S(=O)(=O)c2ccc3c(c2)OCCCO3)OCc2cn(nn2)CCCC1=O	PLC-gamma1 inh 9.5 | PLCg1 ctr inactive | PLCbeta3 conf inactive
CC(O)Cc1cn(CC(=O)N2CCN(C(=O)OC(C)(C)C)CC2)nn1 (configuration not stated)	PLC-gamma1 inh 13 | PLCg1 ctr inactive | PLCbeta3 conf inactive
NC1=C(Cl)C(=O)c2ccc(S(N)(=O)=O)cc2C1=O	PLC-gamma1 inh 16 | PLCg1 ctr 19 | PLCbeta3 conf inactive
COc1ccc(C2C(C#N)=C(SC)NC3=C2C(=O)CC(C)(C)C3)cc1 (configuration not stated)	none
O=c1c2ccc(F)cc2nc2sc(Nc3ccc4c(c3)CCC4)nn12	none (no result: CendR NRP1 mod, proKLK7 act)
O=C(c1ccoc1)N1CCN(c2cc(-c3ccco3)nc3cc(-c4ccco4)nn23)CC1	none (no result: CendR NRP1 mod, proKLK7 act)
COc1ccc(S[C@]2(C(=O)N3CCN(C(C)=O)CC3)CC(=O)N(C(=O)CCc3ccccc3)[C@@H]2c2ccc(OC)cc2)cc1	PLC-gamma1 inh 11 (no result: CendR NRP1 mod) | PLCg1 ctr inactive | PLCbeta3 conf inactive
CC[C@@H]1C(c2cccc(Cl)c2)=NN(c2ccc(Br)cc2)[C@H]1C(=O)N1CCOC1=O	none (no result: PLC-gamma1 inh, DDE Tn6 FP inh, PLC-beta3 inh, proKLK7 act, DDE Tn7 FP inh)
Cc1ccc(C(=O)NCCCN2CCOCC2)cc1S(=O)(=O)N1CCOCC1	PLC-gamma1 inh 10 | PLCg1 ctr inactive | PLCbeta3 conf inactive
O=C(Cn1nnc(-c2ccc(N3CCOCC3)cc2)n1)c1cccc(F)c1	none (no result: CendR NRP1 mod)
N#Cc1ccc2nc(-c3ccc(CN4CCC5(CC4)CNc4ccccc45)cc3)c(-c3ccccc3)nc2c1	none (no result: CendR NRP1 mod)
Cc1ccc(S(=O)(=O)c2ccc(Cl)cc2)cc1S(=O)(=O)NC(C)C(=O)O (configuration not stated)	PLC-gamma1 inh 10.2 | PLCg1 ctr inactive | PLCbeta3 conf inactive
O=C(CSc1ccccc1)N1CCC(Oc2cccnc2)CC1	none (no result: CendR NRP1 mod)
CCCCN(CC)Cc1c(O)ccc2c(-c3ccccc3)cc(=O)oc12	none
COc1ccc(C(=O)Nc2cc(C)nc3ccccc23)cc1OC	PLC-gamma1 inh 10.5 | PLCg1 ctr inactive | PLCbeta3 conf inactive
O=c1cc(-c2ccco2)oc2ccc(Cl)cc12	none
COC1CCN(C(=O)c2ccc(OC3CCN(Cc4ccccn4)CC3)cc2)CC1	PLC-gamma1 inh 10 | PLCg1 ctr inactive | PLCbeta3 conf inactive
Cc1nn(-c2ccccc2)c(Cl)c1C(=O)NCCCCNC(=O)c1c(C)nn(-c2ccccc2)c1Cl	PLC-gamma1 inh 12, PLC-beta3 inh 14 | PLCg1 ctr inactive | PLCbeta3 conf inactive
CCOc1ccccc1N/C=C(\C#N)c1nc2ccccc2n1C	PLC-gamma1 inh 9.6 | PLCg1 ctr inactive | PLCbeta3 conf inactive
CCOC(=O)c1csc(NNC=O)n1	PLC-beta3 inh 11.2 | PLCg1 ctr inactive | PLCbeta3 conf inactive
CC1CC(NC(=O)c2cc3c(=O)n4ccccc4nc3n2C)CC(C)(C)C1 (configuration not stated)	none
CSc1ccccc1NC(=O)Cn1c(-c2cscn2)nc2ccccc21	PLC-gamma1 inh 9.8 | PLCg1 ctr inactive | PLCbeta3 conf inactive
COc1ccc(C(CC(=O)c2ccccc2)CC(=O)c2ccccc2)cc1	PLC-gamma1 inh 13.0 | PLCg1 ctr inactive | PLCbeta3 conf inactive
CCCC[C@H]1C2CC(OC(=O)Nc3ccc4c(c3)OCO4)C(C2)[C@H]2CCCCN21 (some centres not stated)	none (no result: CendR NRP1 mod)
O=C1C=C(NCc2ccc(Cl)cc2)CC(c2ccco2)C1 (configuration not stated)	PLC-gamma1 inh 11 | PLCg1 ctr inactive | PLCbeta3 conf inactive
O=C(O)C1C2C=CC(C3CC23)C1C(=O)O (configuration not stated)	PLC-gamma1 inh 10.1 | PLCg1 ctr inactive | PLCbeta3 conf inactive
O=C(NCCc1ccc(Cl)cc1)C1CCC(=O)N(C2CCCCCC2)C1 (configuration not stated)	none
COc1ccc(C(=O)OCC(=O)Nc2c(C)n(C)n(-c3ccccc3)c2=O)cc1	PLC-gamma1 inh 12 | PLCg1 ctr inactive | PLCbeta3 conf inactive
C[C@H]1[C@@H](OC(=O)NCc2cccc(C(F)(F)F)c2)CC[C@@]23CCCN2C(=O)CCC[C@@H]13	none (no result: CendR NRP1 mod, proKLK7 act)
O=C(CCCCCN1C(=O)C2C3C=CC(C3)C2C1=O)Nc1cc(F)cc(F)c1 (configuration not stated)	none (no result: CendR NRP1 mod)
O=C(c1cccc(S(=O)(=O)N2CCCCC2)c1)N1CCc2ccccc21	PLC-gamma1 inh 15, CendR NRP1 mod 32 | PLCg1 ctr inactive | PLCbeta3 conf inactive
COc1ccc(NC(=O)Cc2ccc(C)cc2)c([N+](=O)[O-])c1	PLC-beta3 inh 14 | PLCg1 ctr inactive | PLCbeta3 conf inactive
COc1ccc(NC(=O)CCCN2C(=O)CCC2=O)cc1Cl	PLC-gamma1 inh 11.0 | PLCg1 ctr inactive | PLCbeta3 conf inactive
COc1ccc(S[C@]2(C(=O)N3CCOCC3)CC(=O)N(c3ccc(OC)cc3)[C@@H]2c2ccc(OC)cc2)cc1	PLC-gamma1 inh 9.7 (no result: CendR NRP1 mod) | PLCg1 ctr inactive | PLCbeta3 conf inactive
CCOc1cccc(C(c2c(C)n(C)n(-c3ccccc3)c2=O)c2c(C)n(C)n(-c3ccccc3)c2=O)c1OC	none
